# Test results as given in ChEMBL document CHEMBL1938251, “Synthesis and evaluation of potent and selective human V1a receptor antagonists as potential ligands for PET or SPECT imaging” (Bioorg Med Chem, 2012).
# pKi: −log10 of the molar value.
# Key:
# Vasopressin V2 receptor = Vasopressin V2 receptor (Homo sapiens, UniProt P30518); experiment: Binding affinity to human vasopressin V2 receptor
# [1] = Permeability of the compound at 25 ug/ml after 18 hrs by PAMPA-BBB assay
# Vasopressin V1b receptor = target: T1, Vasopressin V1b receptor (Homo sapiens, UniProt P47901); experiment: Binding affinity to human V1b receptor
# T1 sequence (P47901 whole entry): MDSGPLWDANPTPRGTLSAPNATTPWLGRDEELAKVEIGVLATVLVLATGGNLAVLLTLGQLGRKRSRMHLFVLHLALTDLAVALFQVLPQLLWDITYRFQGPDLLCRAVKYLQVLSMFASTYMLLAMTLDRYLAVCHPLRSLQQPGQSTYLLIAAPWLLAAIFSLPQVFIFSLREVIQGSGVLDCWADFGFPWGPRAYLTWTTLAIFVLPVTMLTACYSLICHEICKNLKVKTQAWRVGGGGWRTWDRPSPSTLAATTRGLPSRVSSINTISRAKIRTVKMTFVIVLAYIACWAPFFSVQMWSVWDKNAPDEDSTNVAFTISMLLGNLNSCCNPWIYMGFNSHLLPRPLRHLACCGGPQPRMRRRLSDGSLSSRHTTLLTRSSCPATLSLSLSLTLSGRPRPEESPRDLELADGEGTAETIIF
# Vasopressin V1a receptor = Vasopressin V1a receptor (Homo sapiens, UniProt P37288); experiment: Displacement of [3H]arginine-vasopressin from human Vasopressin V1a receptor after 30 mins by liquid scintillation counter
# [2] = Permeability of the compound at 5 mg/ml after 18 hrs by PAMPA-BBB assay; format: ADME; conditions: in the assay text read “25 ug/ml” for “5 mg/ml”
# Summary of the method: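 PAMPA-BBB: DMSO stocks (5 mg/mL) diluted 200-fold into universal buffer pH 7.4, giving 25 μg/mL in the donor wells. The filter membrane was coated with porcine brain lipid in dodecane (20 mg/mL), with buffer pH 7.4 as acceptor. Plates stood undisturbed at room temperature for 18 h. Verapamil and theophylline served as high- and low-permeability standards. Pe was calculated by the Faller equation.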
# Sequence of Vasopressin V2 receptor (P30518 whole entry): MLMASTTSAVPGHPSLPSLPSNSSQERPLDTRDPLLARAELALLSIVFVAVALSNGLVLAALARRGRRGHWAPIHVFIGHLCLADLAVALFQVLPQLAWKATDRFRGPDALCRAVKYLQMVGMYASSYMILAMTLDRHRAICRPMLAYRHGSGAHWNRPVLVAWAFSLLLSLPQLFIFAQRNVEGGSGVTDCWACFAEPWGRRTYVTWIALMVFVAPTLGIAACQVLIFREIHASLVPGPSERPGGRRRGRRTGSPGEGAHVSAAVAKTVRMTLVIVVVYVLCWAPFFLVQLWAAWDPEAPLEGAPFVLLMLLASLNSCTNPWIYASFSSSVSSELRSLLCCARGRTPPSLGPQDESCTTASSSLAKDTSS
# Sequence of Vasopressin V1a receptor (P37288 whole entry): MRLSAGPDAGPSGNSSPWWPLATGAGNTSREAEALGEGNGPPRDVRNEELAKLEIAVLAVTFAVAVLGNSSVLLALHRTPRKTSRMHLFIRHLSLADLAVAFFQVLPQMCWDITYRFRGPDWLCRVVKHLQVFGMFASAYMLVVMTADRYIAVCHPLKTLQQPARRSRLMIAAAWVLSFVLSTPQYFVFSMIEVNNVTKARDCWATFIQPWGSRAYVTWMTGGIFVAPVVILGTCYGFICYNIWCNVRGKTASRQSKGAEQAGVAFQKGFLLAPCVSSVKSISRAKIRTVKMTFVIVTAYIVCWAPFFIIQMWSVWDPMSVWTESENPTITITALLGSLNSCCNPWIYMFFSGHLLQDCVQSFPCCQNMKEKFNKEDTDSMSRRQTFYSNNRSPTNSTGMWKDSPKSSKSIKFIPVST
pKi (Vasopressin V2 receptor),permeability [1] [×10⁻⁶ cm/s],pKi (Vasopressin V1b receptor),pKi (Vasopressin V1a receptor),permeability [2] [×10⁻⁶ cm/s],SMILES
< 5.00,4.5,5.89,9.20,–,Cc1cccc(/C=C/[C@@H]2[C@H](N3C(=O)OC[C@@H]3c3ccccc3)C(=O)N2[C@H](CC(=O)N2CCC(N3CCCCC3)CC2)C(=O)N[C@H](C)c2ccccc2)c1
< 6.00,–,< 6.00,–,2.2,C[C@@H](NC(=O)[C@@H](CC(=O)N1CCC(N2CCCCC2)CC1)N1C(=O)[C@@H](N2C(=O)OC[C@@H]2c2ccccc2)[C@H]1/C=C/c1cccc(I)c1)c1ccccc1
< 5.00,5.3,5.94,9.21,–,C[C@@H](NC(=O)[C@@H](CC(=O)N1CCC(N2CCCCC2)CC1)N1C(=O)[C@@H](N2C(=O)OC[C@@H]2c2ccccc2)[C@H]1/C=C/c1cccc(F)c1)c1ccccc1
